Data reported in ChEMBL document CHEMBL2331390, “Telomere shortening and cell senescence induced by perylene derivatives in A549 human lung cancer cells” (Bioorg Med Chem, 2013).
Active and inactive are the calls of the source. The rule behind the calls is not given here.

How the values were obtained:
[1] = test system: A549; test: Cytotoxicity against human A549 cells assessed as colony formation at 0.4 uM incubated for 78 days followed by subculturing in compound-free medium measured after 14 days by crystal violet staining method relative to control; assay type: functional
Summary of the method: (§1)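 A549 cells from the long-term culture (0.4 or 0.8 μM, medium changed every 3 days, replated every 6 days) were collected on the stated day. 2×10^3 cells seeded per 10-cm dish, fed every 4-5 days. Colonies stained with crystal violet after 14 days and counted; expressed as % of control. Controls under 25 colonies excluded. Three independent experiments.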

[2] = test system: A549; test: Cytotoxicity against human A549 cells assessed as colony formation at 0.8 uM incubated for 78 days followed by subculturing in compound-free medium measured after 14 days by crystal violet staining method relative to control; assay type: functional; summary of the method: as §1
[3] = test system: A549; test: Cytotoxicity against human A549 cells assessed as colony formation at 0.8 uM incubated for 30 days followed by subculturing in compound-free medium measured after 14 days by crystal violet staining method relative to control; assay type: functional; summary of the method: as §1
[4] = test system: A549; test: Cytotoxicity against human A549 cells assessed as colony formation at 0.4 uM incubated for 30 days followed by subculturing in compound-free medium measured after 14 days by crystal violet staining method relative to control; assay type: functional; summary of the method: as §1
[5] = test system: A549; test: Cytotoxicity against human A549 cells assessed as reduction in colony formation incubated for 30 days followed by subculturing in compound-free medium measured after 14 days by crystal violet staining method; assay type: functional, cell-based; summary of the method: as §1
[6] = test system: A549; test: Binding affinity to human TERT promoter DNA sequence in human A549 cells assessed as telomere restriction fragment length at 0.4 uM after 78 days by TeloTAGGG-based chemiluminescence assay (reference value: 3.4 kb); assay type: cell-based
Summary of the method: (§2)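 Genomic DNA from A549 cells kept long-term with 0.4 or 0.8 μM compound (medium changed every 3 days, replated every 6 days). DNA isolated with DNAzol. 2 µg digested with RsaI/HinfI, run on 0.8% agarose, Southern-blotted, hybridized with DIG-labeled telomeric probe, anti-DIG alkaline phosphatase, chemiluminescence. Mean TRF = Σ(ODi)/Σ(ODi/Li).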

[7] = species on record: Homo sapiens; test: Binding affinity to human TERT2 5'-GGGGGCTGGGCCGGGGACCCGGGAGGGGTCGGGACGGGGCGGGG-3' DNA assessed as induction of intermolecular G-quadruplex formation at 8 to 32 uM after 10 hrs by PAGE analysis
Summary of the method: (§3)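 FAM-labeled G-rich strand (2 µM) and complementary C-rich strand (2 µM) with compound in 10 mM Tris-HCl pH 7.4, 100 mM KCl. Heated to 95 °C for 5 min, slowly cooled to 55 °C, held 10 h, then cooled to 4 °C. Duplex vs G-quadruplex resolved on 16% native PAGE with 50 mM KCl (4 °C, 350 V, 10 h) and fluorescence-imaged.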

[8] = species on record: Homo sapiens; test: Binding affinity to human telomeric 5'-AGATAGTTAGGGTTAGGGTTAGGGTTAGGGTT-3' DNA assessed as induction of intramoleculsr G-quadruplex formation after 10 hrs by PAGE analysis; summary of the method: as §3
[9] = test system: A549; test: Binding affinity to human TERT promoter DNA sequence in human A549 cells assessed as decrease in TERT mRNA expression at 6 uM after 24 hrs by semi-quantitative PCR analysis relative to control; assay type: cell-based; set-up: scale not given: the % may be the effect or the level left
Summary of the method: (§4)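 A549 cells (3.0×10^5) grown 24 h in RPMI 1640 + 10% FBS at 37 °C, 5% CO2, then exposed to compound for 24 h. Total RNA by Trizol, reverse transcribed, hTERT amplified with specific primers. Semi-quantitative and real-time SYBR Green PCR (45 cycles), standard-curve method, normalized to GAPDH. Three independent experiments.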

[10] = test system: A549; test: Antiproliferative activity against human A549 cells assessed as decrease in population doubling at 0.4 uM after 78 days; assay type: functional, cell-based
Summary of the method: (§5)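 A549 cells (1.5×10^5) seeded in RPMI 1640 + 10% FBS with 0.4 or 0.8 μM perylene or medium only. Medium changed every 3 days. Every 6 days, at confluence, cells were trypsinized, counted by hemocytometer and replated at 1.5×10^5. Population doublings n = (log Pn − log P0)/log 2, cumulated against time. Three independent experiments.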

[11] = test system: A549; test: Cytotoxicity against human A549 cells assessed as colony formation at 0.8 uM incubated for 6 days followed by subculturing in compound-free medium measured after 14 days by crystal violet staining method relative to control; assay type: functional; summary of the method: as §1
[12] = test system: A549; test: Binding affinity to human TERT promoter DNA sequence in human A549 cells assessed as telomere restriction fragment length at 0.4 uM after 30 days by TeloTAGGG-based chemiluminescence assay (reference value: 3.3 kb); assay type: cell-based; summary of the method: as §2
[13] = test system: A549; test: Binding affinity to human TERT promoter DNA sequence in human A549 cells assessed as telomere restriction fragment length at 0.4 uM after 6 days by TeloTAGGG-based chemiluminescence assay (reference value: 3.4 kb); assay type: cell-based; summary of the method: as §2
[14] = test system: A549; test: Antiproliferative activity against human A549 cells assessed as decrease in cell viability at 0.8 uM after 78 days relative to control; assay type: functional, cell-based; summary of the method: as §5
[15] = species on record: Homo sapiens; test: Binding affinity to human TERT1 5'-AAGGGGAGGGGCTGGGAGGGCCCGGA-3' DNA assessed as induction of intramoleculsr G-quadruplex formation after 10 hrs by PAGE analysis; summary of the method: as §3
[16] = Binding affinity to TSG4 primer DNA (unknown origin) assessed as inhibition of telomerase-mediated extension of primer […] by fluorescence-based TRAP assay
Summary of the method: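 Cell-free TRAP. Compound preincubated with TSG4 primer in telomerase buffer (20 mM Tris-HCl pH 7.4, 1.5 mM MgCl2, 63 mM KCl, 1 mM EGTA, 200 µM dNTPs) at 37 °C for 2 h. Crude telomerase (50 ng) from telomerase-transfected HEK293T added, 30 °C for 30 min. Compound removed by phenol-chloroform, products ethanol-precipitated, PCR with FAM-tagged primer, 8% native PAGE, phosphoimaging. IC50 ± SD from three experiments.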

[17] = test system: A549; test: Binding affinity to human TERT promoter DNA sequence in human A549 cells assessed as inhibition of telomerase-mediated MTS primer extension after 24 hrs by fluorescence-based TRAP assay; assay type: cell-based
Summary of the method: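 A549 cells exposed to compound for 24 h, lysed in CHAPS buffer, protein measured by Bradford. 6 µg lysate protein used as telomerase source in fluorescent TRAP with MTS primer (no G-quadruplex motif), with no phenol-chloroform step. FAM-primer PCR, native PAGE, fluorescence quantified. Mean ± SD of three experiments.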

[18] = test system: A549; test: Induction of senescence in human A549 cells assessed as increase in beta-galactosidase activity at 0.4 to 0.8 uM incubated for 78 days followed by subculturing on compound-free medium measured after 48 hrs by fluorescence microscopic analysis; assay type: functional, cell-based
Summary of the method: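 A549 cells from the long-term treatment replated and grown 48 h. Fixed in 2% formaldehyde/0.2% glutaraldehyde for 5 min at RT. Stained overnight with 1 mg/ml X-gal in pH 6 citrate/phosphate buffer with 5 mM ferro/ferricyanide, 150 mM NaCl, 2 mM MgCl2. Enlarged blue cells scored by microscopy.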

[19] = test system: A549; test: Antiproliferative activity against human A549 cells assessed as decrease in population doubling at 0.8 uM after 78 days relative to control; assay type: functional; set-up: scale not given: the % may be the effect or the level left; summary of the method: as §5
[20] = test system: A549; test: Binding affinity to human TERT promoter DNA sequence in human A549 cells assessed as telomere restriction fragment length at 0.8 uM after 78 days by TeloTAGGG-based chemiluminescence assay (reference value: 3.4 kb); assay type: cell-based; summary of the method: as §2
[21] = test system: A549; test: Binding affinity to human TERT promoter DNA sequence in human A549 cells assessed as telomere restriction fragment length at 0.8 uM after 30 days by TeloTAGGG-based chemiluminescence assay (reference value: 3.3 kb); assay type: cell-based; summary of the method: as §2
[22] = test system: A549; test: Binding affinity to human TERT promoter DNA sequence in human A549 cells assessed as decrease in TERT mRNA expression after 24 hrs by semi-quantitative PCR analysis; assay type: cell-based; summary of the method: as §4
[23] = test system: A549; test: Cytotoxicity against human A549 cells assessed as colony formation at 0.4 uM incubated for 6 days followed by subculturing in compound-free medium measured after 14 days by crystal violet staining method relative to control; assay type: functional; summary of the method: as §1
[24] = test system: A549; test: Binding affinity to human TERT promoter DNA sequence in human A549 cells assessed as telomere restriction fragment length at 0.8 uM after 6 days by TeloTAGGG-based chemiluminescence assay (reference value: 3.4 kb); assay type: cell-based; summary of the method: as §2

O=C1c2ccc3c4ccc5c6c(ccc(c7ccc(c2c37)C(=O)N1CCN1CCCCC1)c64)C(=O)N(CCN1CCCCC1)C5=O
Activity [1]: 78% | Activity [2]: 66% | Activity [3]: 89% | Activity [4]: 96% | Activity [5]: Dose-dependent effect | Activity [6]: 3 kilobase | Activity [7]: Active | Activity [8]: Dose-dependent effect | Activity [9]: 68% | Activity [10]: inactive | Activity [11]: 93% | Activity [12]: 3.3 kilobase | Activity [13]: 3.6 kilobase | Activity [14]: inactive | Activity [15]: Dose-dependent effect | IC50 [16]: 1400 nM | inhibition [16]: Dose-dependent effect | Activity [17]: Dose-dependent effect | Activity [18]: inactive | Activity [19]: 20% | Activity [20]: 2.7 kilobase | Activity [21]: 3.1 kilobase | Activity [22]: Dose-dependent effect | Activity [23]: 95% | Activity [24]: 3.5 kilobase
